Data from paper PMC4138072 (Biochemistry, 2014).
“Also recorded” adds a separate entry of the source.

Tests used:
[1] = test system: human arginase I; assay: Isothermal titration calorimetry, human arginase I; assay type: binding; settings: ITC Kd, human arginase I versus SmARG
[2] = test system: human arginase I; settings: cited from earlier work
[3] = test system: S. mansoni schistosomula; assay: Helminth fluorescence bioassay; assay type: cell-based, Schistosoma mansoni; settings: 100 μM, in vitro cocultivation
In short: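 S. mansoni schistosomula were mechanically transformed and exposed to test compound at 100 μM final. Incubation was 24 h (also 72 h) at 37 °C in humidified 5% CO2. Viability was then scored by the helminth fluorescence bioassay, in duplicate.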

[4] = biological target: T1, SmARG (S. mansoni arginase) (Schistosoma mansoni, UniProt Q6WVP6); assay: Colorimetric arginase activity assay; assay type: biochemical; settings: Figure S2b
T1 sequence (Q6WVP6 1-364): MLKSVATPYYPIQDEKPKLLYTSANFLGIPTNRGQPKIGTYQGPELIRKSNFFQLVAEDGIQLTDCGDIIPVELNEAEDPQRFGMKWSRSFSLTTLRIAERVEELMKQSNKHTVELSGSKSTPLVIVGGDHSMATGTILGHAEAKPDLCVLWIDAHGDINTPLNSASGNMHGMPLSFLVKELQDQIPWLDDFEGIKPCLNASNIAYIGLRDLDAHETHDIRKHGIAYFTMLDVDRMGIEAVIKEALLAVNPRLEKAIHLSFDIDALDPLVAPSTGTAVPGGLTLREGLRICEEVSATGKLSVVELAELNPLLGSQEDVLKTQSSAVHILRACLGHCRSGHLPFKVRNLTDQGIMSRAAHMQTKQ
In short: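 Recombinant SmARG was expressed in E. coli BL21(DE3) and purified by Talon affinity then size exclusion into bicine pH 8.5 with 100 μM MnCl2. Reactions used 0.5–50 mM L-arginine in 50 mM EPPS pH 8.5 with 100 μM MnCl2, started with 1 μM enzyme at 21 °C and stopped after 1 min with acid/α-isonitrosopropiophenone. Samples were heated 1 h at 90 °C and urea read at A550. Ki came from a competitive-inhibition Michaelis–Menten fit, in triplicate.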

[5] = biological target: T1, SmARG (S. mansoni arginase); assay: Isothermal titration calorimetry of SmARG–inhibitor complexes; assay type: binding; settings: ITC Kd

SMILES	schistosomula viability or morphology ([3]; 24 h, 37 °C, absence of host)	schistosomula viability or morphology ([3]; 72 h (data not shown))	enhancement of affinity compared with the parent SmARG–ABH complex [5] [fold]	other results
N[C@@H](CCCCB(O)O)C(=O)O [ABH, 2(S)-amino-6-boronohexanoic acid]	no significant difference; also recorded: do not affect parasite viability	no significant difference	–	tighter binding to human arginase I than to SmARG [1]: 260 fold; preferential inhibition of human arginase I compared with nor-NOHA [2]: at least 10 fold
Cl.O=C(O)CCP(CCC(=O)O)CCC(=O)O [TCEP, Tris(2-carboxyethyl)phosphine hydrochloride]	–	–	–	SmARG activity in the presence of reducing reagents [4]: severely attenuated
N[C@@](CCCCB(O)O)(C(=O)O)C1CCN(Cc2ccc(Cl)c(Cl)c2)CC1 (racemic) [ABHDP, (R)-2-amino-6-borono-2-[1-(3,4-dichlorobenzyl)piperidin-4-yl]hexanoic acid]	–	–	5	–
N[C@](CCCCB(O)O)(CCN1CCCCC1)C(=O)O [ABHPE, (R)-2-amino-6-borono-2-[2-(piperidin-1-yl)ethyl]hexanoic acid]	–	–	2	–
N=C(NO)NCC[C@H](N)C(=O)O [nor-NOHA, nor-N-hydroxy-L-arginine]	no significant difference; also recorded: do not affect parasite viability	no significant difference	–	more effective than ABH in binding to SmARG ([5]; N-hydroxyguanidinium moiety versus tetrahedral boronate anion of ABH): ~4 fold
